# Source: paper PMC7641749 (Nucleic Acids Research, 2020)
# What was measured:
# [1] = test system: DROSHA; assay: Co-IP of overexpressed DROSHA with ERH; format: binding, human; details: ectopic DROSHA co-expressed with C-terminal tail of DGCR8
# Procedure, shortened: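 HEK293E cells at 50% confluence were transfected with 5 μg total of Flag-, HA- or myc-tagged plasmids using branched/linear PEI (1:1) and harvested after 2 days. Anti-Flag, anti-HA or protein G-bound anti-myc beads were incubated with lysate 1–2 h at 4°C, washed three times and eluted in SDS buffer for western blot.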
# [2] = test system: DGCR8; assay: Co-IP of ERH and DGCR8 in DROSHA knock-out cells; format: binding, human; details: HCT116 DROSHA knock-out cells
# Procedure, shortened: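 HCT116 wild-type and DROSHA knock-out cells were grown in McCoy's 5A with 9% FBS. Proteins were boiled at 95°C for 5 min, separated on 8–16% Tris–glycine gels and transferred to PVDF. Detection was by infrared imaging or chemiluminescence.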
# [3] = test system: miR-144–451a; assay: ERH rescue experiment, qRT-PCR; format: cell-based, human; details: ERH ectopically expressed in ERH-depleted HEK293E cells, shERH, n = 3
# Procedure, shortened: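 HEK293E cells at 50% confluence got shERH (3′UTR-targeting) plasmid with Fugene HD for 48 h, then were trypsinized and counted. 4E5 cells were co-transfected with 2.5 μg total of shERH, pri-miRNA expression plasmid and wild-type or homodimerization-mutant ERH plasmid (1:2:2) using 5 μl Fugene HD. Total RNA was harvested 48 h later for qRT-PCR.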
substance,measurement,setting,value
Enhancer of Rudimentary Homolog [ERH],interaction between DROSHA and ERH,[1],could not detect meaningful interaction
same,interaction between ERH and DGCR8,[2],not affected by the absence of DROSHA
same,expression of miR-144,[3],without significantly altering miR-144 expression
same,expression of miR-451a,[3],increased the expression of miR-451a
